Measurements published in the RNAGym collection of RNA variant scans (doi:10.1126/science.aae0568).
This sample holds only a part of the variants without activity.

B1: tRNA (parent)
chain: GUUCCGUUGGCGUAAUGGUAACGCGUCUCCCUCCUAAGGAGAAGACUGCGGGUUCGAGUCCCGUACGGAACG

Variants of: B1
Assay: yeast fitness relative to wild type (ratio to wild type); higher = fitter; tRNA-Arg(CCU), competitive growth, 37 C, YPD
Outline: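 For this measurement, the tRNA-Arg(CCU) gene was varied by chemical synthesis at a 3% per-site mutation rate across 69 sites, and each variant was placed at the native genomic locus in Saccharomyces cerevisiae. The pooled strains went through a 24-hour competition in YPD at 37°C in six parallel replicates, with amplicons from start and end populations read by 100-nucleotide paired-end sequencing. Darwinian fitness relative to wild type followed from the change in each genotype's frequency. Genotypes needed ≥ 100 starting reads, and estimates < 0.5 were set to 0.5.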

Variant | yeast fitness
G56A A70G | 0.886
G25A C46U A57G | 0.676
C11U U28C G44C A69C A70C | ≤ 0.5
A20U C30A A40C | ≤ 0.5
C11U A15C G56A | 0.57
C11A G25C C29U A65C A70U | 0.541
G44C C60G A65G | 0.617
C29G G58C | 0.642
U26G C46G | 0.807
G18A C27A | 0.726
A36U C62U | 0.645
G23A U26A U28A C29G | ≤ 0.5
C5G A20C U28C C29A A36U A40U C49G G63C A70U | 0.579
U3C A21G C30A C33G U59A C66U | ≤ 0.5
U2C G6C | 0.861
U26C A42U G56A | 0.651
A45U G68C | 0.66
U2G A20C G38A C46A | ≤ 0.5
C29U U32G A43U G44C C61U | 0.509
A20C A42C A69U | 0.576
A36U A43U | 0.638

Variant | yeast fitness
U16A C61A C66U A69C | 0.697
A21G C22A A40U C61U | 0.507
C46A G58A | 0.837
C5A G12A U35C G44A G48C C55G A69U | ≤ 0.5
C22G G44A | 0.846
U26A U54A G58A | ≤ 0.5
A20U C34A G58C C62A A69C | ≤ 0.5
G9C A15C U35C U59A | 0.605
G6C G18C A21G A40U U47A C49U C61U A70G | ≤ 0.5
C30A C34U G63C | 0.698
U2C U13C G38A | 0.596
G12C C55G C66U | ≤ 0.5
C5G G6C G38C G58U | 0.551
G38U G63A | 0.743
U3G U13A U16A | 0.65
G23A A36U G39C C66U | ≤ 0.5
C4A G23A C24G C61A C66U | ≤ 0.5
A15U G25C G67A | ≤ 0.5
C11U C62G G63A | 0.529
U13A A36G A43U G51A | ≤ 0.5
C4U U8C A15C G63C | ≤ 0.5

Variant | yeast fitness
G10C U19C C33G | 0.769
U3C A15G C30G G56A G63C G67A | ≤ 0.5
C11G A21U U26C | ≤ 0.5
C4G A57U U59C G67A | ≤ 0.5
G6C C24A A69U | ≤ 0.5
C5U U16A G63A | ≤ 0.5
U19A C30G A43C U47C U54C | ≤ 0.5
G39C U54G | 0.547
G12A C24A U26G A43C C62G G63A C66G A69G | ≤ 0.5
C5G G17C G63A A65G | ≤ 0.5
C34G A43U C55U A57C C66A | 0.639
A14G C29G | 0.564
U3G C11G | 0.556
U2A U8C | 1.01
A43U A57C G58A | ≤ 0.5
G12C A37C A40U C46U | 0.59
C5U G52C C66U | 0.57
C30G A42U A45G | ≤ 0.5
U2A U3C C4U C61A G67C | 0.59
G6A U8A G44C A57U | ≤ 0.5
U19G G52C C62A | ≤ 0.5

Variant | yeast fitness
C11A G39A C62A | ≤ 0.5
U2G A14U C22G C30G G58A | ≤ 0.5
C5A C46U C49U | 0.809
G10A C30A G41C C60G A70U | 0.645
U16A C29G C31G C62U A69C | ≤ 0.5
A21G G48C C66U G67C A70G | ≤ 0.5
U47C U59G | 0.936
G23A C66U | 0.824
U3A C30U U59A A69C | ≤ 0.5
C11G G18C C27A C66U | 0.636
U8C C30U | 0.935
G18C C24G U35C G50C C55G | ≤ 0.5
U13C C31G A40C A42G G51A | 0.578
C11A A20G C46U G50C C60A A70C | 0.632
C11U C24G C27G A36U G38C C60G C66A | ≤ 0.5
U16A G39A C46U A57U C66U | ≤ 0.5
U7C G18A C30U C34A | ≤ 0.5
A21G C33A C55A A65C A70C | ≤ 0.5
U7C A36G A57U | 0.566
U7G U47C | 0.845
